Many of the other results were omitted from the sample, so hits are more common in it than they were.
RORA inh = RORA (human) inhibition; P35398; CHO-K1 Gal4-RORA LBD luciferase reporter, luminescence; inhibition, % at 10 µM; 65,000 compounds, 0.43% hits; AID 561;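 active means inhibition above the mean of all tested compounds plus 3 SD, cut at about 52% in these data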;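 further: 0% = RORA-transfected cells with DMSO and 100% = mock-transfected cells lacking RORA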
Target sequence (P35398 whole entry, looked up, the tested form may be a part): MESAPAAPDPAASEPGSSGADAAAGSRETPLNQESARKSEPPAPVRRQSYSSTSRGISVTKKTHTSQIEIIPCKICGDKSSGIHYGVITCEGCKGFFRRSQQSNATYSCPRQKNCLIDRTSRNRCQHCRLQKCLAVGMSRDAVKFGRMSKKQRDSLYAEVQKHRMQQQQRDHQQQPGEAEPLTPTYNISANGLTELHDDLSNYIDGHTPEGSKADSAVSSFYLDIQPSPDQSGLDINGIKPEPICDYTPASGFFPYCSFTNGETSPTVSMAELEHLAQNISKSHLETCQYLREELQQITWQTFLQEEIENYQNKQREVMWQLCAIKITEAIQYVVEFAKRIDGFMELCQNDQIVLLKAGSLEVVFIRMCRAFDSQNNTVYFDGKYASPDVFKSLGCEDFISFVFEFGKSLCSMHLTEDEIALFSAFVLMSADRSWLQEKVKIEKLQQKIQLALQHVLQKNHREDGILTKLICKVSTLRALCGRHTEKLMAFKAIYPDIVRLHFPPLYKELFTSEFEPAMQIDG
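Test system – CHO-K1 Gal4-RORA LBD luciferase reporter cells · Schedule – 20 h at 37 °C · Signal – luminescence from basal luciferase reporter expression · Measure – percent inhibition of basal reporter luminescence, control-normalized · Control set – -RORA mock-transfected DMSO wells 100%, +RORA DMSO wells 0%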
* marks the source's active call; other numbers are inactive results.

SMILES | RORA inh
CN(CC(=O)Nc1nccs1)S(=O)(=O)c1ccc(F)cc1 | -6
CCOC(=O)c1ccc(NS(=O)(=O)N2CCCCCC2)cc1 | -49
CCc1ccc(-c2nc(CSCC(=O)N3CCN(c4ccccn4)CC3)c(C)o2)cc1 | 48
CCCCNC(=O)c1cc(-c2ccc(OC)cc2)on1 | -59
O=C(CN1C(=O)c2ccccc2S1(=O)=O)NCCC1=CCCCC1 | 15
COc1cc(-c2nnc3sc(-c4cccnc4)nn23)cc(OC)c1OC | 15
Cc1ccc(OCC(=O)N2CCC(N3CCCCCC3)CC2)cc1 | -8
CCOc1cc(N2CCOCC2)c(OCC)cc1NS(=O)(=O)c1ccc(Cl)s1 | -79
CCOC(=O)c1c(NC(=O)CSc2nnnn2C)sc(CC)c1C | -3
COc1ccc(Nc2nc(C)c3ccccc3n2)cc1 | -55
NC(=O)CC1NC(=O)c2ccccc21 (stereo unspecified) | -2
CC(C)OC(=O)CSc1nnnn1-c1ccc2c(c1)OCCO2 | -54
c1ccc2c(c1)ncn2CCC1CCCCC1 | 5
CC(=O)CC1OC(=O)C(Br)=C1NCc1ccccc1 (stereo unspecified) | 63*
Cc1ccc(CC(CC(=O)O)C(=O)NC2CCCCC2)cc1 (stereo unspecified) | 11
CCCc1ccc(OCc2ccc(C(=O)N3CCN(c4ccccn4)CC3)o2)c(OC)c1 | -50
CCOc1ccc(S(=O)(=O)n2cnc3cc(C)c(C)cc32)cc1 | 66*
Cc1ccc2[nH]c3c(N4CCN(Cc5ccc6c(c5)OCO6)CC4)ncnc3c2c1 | 82*
CCc1nc(C)cn1S(=O)(=O)c1cc(Br)ccc1OC | 10
O=C(CSc1nnc(-c2cccnc2)o1)OC1CCCCC1 | -2
COc1ccccc1-c1nnc(NC(=O)c2ccc(S(=O)(=O)N(C)C)cc2)o1 | -7
COc1ccccc1-c1cn(S(=O)(=O)c2ccc(C)cc2)nc1N | -4
CCC(C)Nc1nc(OC)nc(N(C)C#N)n1 (stereo unspecified) | 25
COC(=O)c1cccc(-n2nnnc2SCC(=O)Nc2cc(C)on2)c1 | 21
Cc1cccc(NC(=O)c2cc3ccccc3c(=O)o2)n1 | -57
SMILES | RORA inh
Cc1ccc2nc(-c3ccccc3)cn2c1 | 89*
CCCCNc1cc(C)nc(NCc2ccccc2)n1 | 57*
O=C(O)CCSc1nc2ccccc2s1 | 54*
Cc1noc(/C=C/N(C)C)c1S(=O)(=O)N1CCc2ccccc21 | 3
CCOc1ccc2nc(N3CCCC(C(=O)NCCCN4CCOCC4)C3)sc2c1 (stereo unspecified) | 2
COc1nc(N(C#N)CC(N)=O)nc(N2CCCC2)n1 | 0
COc1ccc(C2=Nn3c(nnc3-c3ccccc3OC)SC2)cc1OC | 55*
CC1=C(C(=O)OC(C)(C)C)C(c2ccco2)C(C#N)=C(N)O1 (stereo unspecified) | -2
COc1cc(NC(=O)Cn2c(-c3cncs3)nc3ccccc32)cc(OC)c1OC | -4
COCc1nc(-c2ccc(-c3ccccc3)nc2OC)no1 | -72
c1cncc(-c2nn3c(-c4ccncc4)nnc3s2)c1 | -17
CCCC(=O)Nc1nc(-c2ccc3c(c2)OCCO3)cs1 | -63
CC(C)=CCC(C)(C)CNC(=O)NC1CCCCC1 | -5
O=C(NCc1ccco1)Nc1ccc(Br)cc1Cl | -57
O=C(C1CC1)N1CCN=C1SCc1ccccc1Cl | -5
Cc1cccc(NC(=O)Nc2ccc(C#N)cc2)n1 | 60*
Cc1ccc(-c2nc3nc4ccccc4nc3n2Cc2ccco2)cc1 | 68*
O=C(CN(Cc1ccco1)S(=O)(=O)c1cccs1)Nc1ccccc1C(F)(F)F | -9
CCOC(=O)NCCc1c(C)nc2c(c(C)nn2C(C)(C)C)c1C | 12
CCOC(=O)COc1ccc2c(c1)C(=O)CC(C)(C)O2 | -14
CC1(C)CC(=O)c2cc(OCC(=O)NCCN3CCCc4ccccc43)ccc2O1 | -5
CCOc1ccccc1N(CC(=O)NC1CCCC1)C(=O)CCC(=O)Nc1cc(C)on1 | 13
O=C(CSc1nnc(Cn2nnc3ccccc32)o1)N(Cc1ccc(F)cc1)c1ccccc1 | 71*
CN(C)CCN1C(=O)C(=O)/C(=C(/O)c2ccc(F)cc2)C1c1ccccc1 (stereo unspecified) | -24
COc1ccc(/C(O)=C2/C(=O)C(=O)N(CCN(C)C)C2c2ccc(F)cc2)cc1Cl (stereo unspecified) | 1
SMILES | RORA inh
N/C(=N\S(=O)(=O)c1ccc(Cl)s1)c1ccccc1 | 24
COCCNC(=O)CSCc1nc(-c2ccc(SC)cc2)oc1C | 89*
O=C(O)c1cccc(S(=O)(=O)N2CCOCC2)c1 | 22
C/C(=C\C(=O)c1ccc(C)o1)Nc1ccc(C(=O)O)cc1C | -4
Cc1cnc(-c2nnc(N(C)C(=O)c3cnccn3)s2)cn1 | -18
CC(C)C1N=C2c3ccccc3N=C(SCC#N)N2C1=O (stereo unspecified) | 9
Cc1nc2cc(NC(=O)NCCC3=CCCCC3)ccc2o1 | -73
CCOc1ccccc1-n1c(COc2ccc(C)cc2)nnc1SCC(N)=O | 7
Cn1c(=O)c2c3c(sc2n2c(SCC(=O)c4ccc(Cl)cc4)nnc12)COC(C)(C)C3 | 7
CC(OC(=O)c1ccco1)C(=O)NCc1cccs1 (stereo unspecified) | 10
CCOc1ccc(OCc2ccc(C(=O)OCc3ccccn3)o2)cc1 | 58*
CCCCn1nnc(NC(=O)CC23CC4CC(CC(C4)C2)C3)n1 | 18
COc1ccc(CNC(=O)c2cc3c(C)nc4ccccc4c3o2)c(OC)c1 | 55*
Cc1cc2c(cc(C(=O)OCC(=O)NCc3cccs3)n2C(C)C)o1 | -57
CN(C)/C=N/c1cnc(C(=O)c2ccc(Cl)cc2)n1C | -76
Cc1nc2nc(-c3cccs3)cn2nc1C | -53
CC1(C)N=C(c2ccc(Cl)cc2Cl)C(=O)N1 | -9
CC1CCc2ccccc2N1C(=O)c1cccs1 (stereo unspecified) | 2
Cc1cc(C(F)F)n2nc(C(=O)Nc3ccccc3Br)nc2n1 | -8

Bioassay records as filed in PubChem BioAssay.
